Bioassay records as filed in PubChem BioAssay.
KDM4C inh: inhibitors of GASC-1 (KDM4C) histone demethylase, primary screen, biochemical, single concentration HTS. Lysine-specific demethylase 4C (Homo sapiens), Q9H3R0. GST-KDM4C 2-372, H3K9me3 peptide, LANCE TR-FRET. inhibition, % at 12.5 µM. 96,000 tested, 0.15% active;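 active = mean replicate inhibition above about 25%, with at least 55% of replicates also reaching it, limit read from the data, passing the limit was not always enough; inconclusive = only one of those two conditions met; inactive = neither condition met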
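Material: GST-tagged GASC-1 (JMJD2C) catalytic fragment, aa 2-372 / Quantity: enzyme final amount 10 nM / Medium: HEPES buffer, pH 7.5, plus ascorbate / Doses: one test concentration per compound / Incubation: 30 min reaction, 60 min detection, RT / Measured by: LANCE TR-FRET / Read-out: inhibition from TR-FRET ratio decrease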
IDH1 mut inh: inhibitors of IDH1 R132H reductase, primary screen, biochemical, plate reader, single point | inhibition, % at 10 µM | diaphorase/resazurin fluorescence, 60 min | Isocitrate dehydrogenase [NADP] cytoplasmic (Homo sapiens), O75874 | AID 624101, 2012 | 70,000 tested, 0.18% active; in the data active = inhibition above about 34%; inconclusive = no clear call, values can overlap the other calls; inactive = below about 11%
Target sequence (O75874 whole entry R132H): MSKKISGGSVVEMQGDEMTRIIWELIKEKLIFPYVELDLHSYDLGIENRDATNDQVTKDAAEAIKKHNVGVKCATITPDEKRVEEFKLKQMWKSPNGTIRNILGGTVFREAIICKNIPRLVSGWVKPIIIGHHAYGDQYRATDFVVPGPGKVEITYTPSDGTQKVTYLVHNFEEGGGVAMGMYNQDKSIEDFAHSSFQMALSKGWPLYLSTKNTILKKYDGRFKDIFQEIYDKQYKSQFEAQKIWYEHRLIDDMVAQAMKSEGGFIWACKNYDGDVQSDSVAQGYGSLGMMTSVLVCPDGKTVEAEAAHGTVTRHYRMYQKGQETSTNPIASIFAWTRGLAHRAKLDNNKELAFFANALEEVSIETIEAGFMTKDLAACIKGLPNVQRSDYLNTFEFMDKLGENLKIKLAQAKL
Pf Dd2 inh: P. falciparum Dd2 growth inhibitors, primary screen, SYBR Green fluorescence, single dose replicates | 94,000 tested, 2.3% active | activity change, % at 10 µM | 72 h; hits give low values | AID 1159554, 2015; in the data active = activity change below about -80%; inconclusive = no clear call, values can overlap the other calls
T cruzi growth-1: T. cruzi intracellular proliferation inhibitors, primary screen, cell-based, beta-gal Tulahuen parasites, NIH3T3 host, luminescence | inhibition, % at 8.34 µM | 77,000 tested, 5.9% active | T. cruzi beta-gal in NIH3T3, GalScreen luminescence, 90 h | AID 624255, 2012;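 active = mean inhibition above about 93%, with at least 55% of replicates each passing it, limit read from the data, passing the limit was not always enough; inconclusive = only one of those two conditions holds; inactive = neither condition holds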
T cruzi growth-2: T. cruzi intracellular proliferation inhibitors, confirmation, cell-based, NIH3T3 host, beta-gal parasite, luminescence, cherry-pick; shares compounds with T cruzi growth-1; T. cruzi beta-gal in NIH3T3, GalScreen luminescence, 90 h; inhibition, % at 8.35 µM; 5,600 tested, 72% active; AID 651739, 2012;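 active = mean replicate inhibition above about 95% and at least 55% of replicates individually reaching it, limit read from the data; inconclusive = only one of the two criteria is met; inactive = neither criterion is met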
T cruzi growth-3: inhibitors of intracellular T. cruzi replication, confirmation, NIH3T3 host cells, beta-gal parasites, cherry-pick, set 2 | shares compounds with T cruzi growth-1 | T. cruzi beta-gal in NIH3T3, GalScreen luminescence, 90 h | inhibition, % at 2.09 µM | 5,600 tested, 21% active;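 active = mean inhibition above about 95%, with at least 55% of replicates also reaching it, limit read from the data; inconclusive = meets just one of the two conditions; inactive = meets neither condition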
3T3 cytotox: cytotoxicity in mouse NIH/3T3 fibroblasts, confirmation, cytotoxicity control for T. cruzi proliferation inhibitor project, cell-based, cherry-pick, single point; shares compounds with T cruzi growth-1; cytotoxicity (signal decrease), % at 8.35 µM; 5,600 tested, 14% active; NIH/3T3 viability, CellTiter-Glo ATP luminescence, 90 h; AID 651742, 2012;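 active = mean signal decrease across replicates above about 35% based on untreated-well scatter, with enough replicates individually passing, limit read from the data; inconclusive = no rule stated though some were filed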
NIH3T3 tox 2: NIH/3T3 fibroblast cytotoxicity, confirmation, cytotoxicity control, cell-based, cherry-pick, single point, set 2 | shares compounds with T cruzi growth-1 | NIH/3T3 viability, CellTiter-Glo ATP luminescence, 90 h | inhibition, % at 24.9 µM | 5,600 tested, 56% active | AID 651744, 2012;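 active = mean loss of cell viability signal at or above a set limit, and enough replicates individually reaching it; inconclusive = meets only the mean limit or only the replicate share; inactive = meets neither condition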
Hits are given with their value; n = inactive; u = inconclusive; x = no result shown. A selection: hits, their analogues and other compounds. The true share with any hit is near 5.8%.

SMILES | KDM4C inh | IDH1 mut inh | Pf Dd2 inh | T cruzi growth-1 | T cruzi growth-2 | T cruzi growth-3 | 3T3 cytotox | NIH3T3 tox 2
CCCC#Cc1ccc2c(c1)O[C@H](CN(C)C(=O)NCCC)[C@@H](C)CN([C@H](C)CO)S2(=O)=O | n | n | n | n | x | x | x | x
COc1cccc(S(=O)(=O)Nc2ccc3c(c2)C(=O)N(C)C[C@@H](OC)[C@H](C)CN[C@H](C)CO3)c1 | n | n | n | n | x | x | x | x
COCC(=O)Nc1ccc2c(c1)C(=O)N(C)C[C@@H](OC)[C@H](C)CN[C@@H](C)CO2 | n | x | n | n | x | x | x | x
C[C@@H]1CCCCO[C@H](CN(C)S(=O)(=O)c2cccs2)[C@H](C)CN([C@@H](C)CO)C(=O)c2cc(NS(=O)(=O)c3ccc(Cl)cc3)ccc2O1 | n | n | n | 95 | 102 | n | n | n
Cc1noc(C)c1S(=O)(=O)N(C)C[C@H]1Oc2ccc(NC(=O)C3CCCCC3)cc2CC(=O)N([C@H](C)CO)C[C@H]1C | n | x | n | n | x | x | x | x
C[C@@H]1CN([C@@H](C)CO)C(=O)c2cc(-c3ccncc3)cnc2O[C@H]1CN(C)Cc1ccc(Oc2ccccc2)cc1 | n | n | n | 94 | 102 | n | 41 | 104
CCCNC(=O)N(C)C[C@@H]1Oc2cc(C#Cc3cccc(F)c3)ccc2S(=O)(=O)N([C@@H](C)CO)C[C@H]1C | n | n | n | 108 | 100 | n | 54 | 67
Cc1cccc(S(=O)(=O)N2CCCCN3[C@H](CO)[C@H](c4ccc(-c5ccccc5)cc4)[C@@H]3C2)c1 | x | x | n | 116 | 98 | n | n | 51
CC(=O)N1CC2(C1)[C@@H](c1ccc(-c3cccc(F)c3)cc1)[C@@H](CO)N2CC1CCCC1 | n | x | u | x | x | x | x | x
C[C@H]1CN([C@@H](C)CO)C(=O)Cc2cc(NC(=O)CCCCCC(=O)Nc3ccccc3N)ccc2O[C@H]1CN(C)Cc1ccc(C(F)(F)F)cc1 | n | x | n | n | x | x | x | x
CCS(=O)(=O)N1CC2(C1)CN(S(=O)(=O)c1ccc(C)cc1)[C@@H](CO)c1[nH]c3cc(OC)ccc3c12 | n | x | n | x | x | x | x | x
Cc1ccc(S(=O)(=O)Nc2ccc3c(c2)C(=O)N([C@H](C)CO)C[C@H](C)[C@@H](CN(C)S(=O)(=O)c2ccc(F)cc2)OCCCC[C@H](C)O3)cc1 | n | x | n | x | x | x | x | x
CC(C)C#Cc1ccc([C@@H]2[C@@H](CO)N3CCCCN(C(=O)Nc4ccccc4)C[C@@H]23)cc1 | n | x | n | 106.2 | 111.6 | n | n | 104.6
Cc1cccc(S(=O)(=O)N(C)C[C@@H]2OCc3ccccc3-c3c(n(C)c4ccccc34)C(=O)N([C@H](C)CO)C[C@@H]2C)c1 | n | x | -86 | u | 99 | 106 | n | 78
C[C@H](CO)N1C[C@H](C)[C@@H](CN(C)Cc2ccc3c(c2)OCO3)Oc2c(NC(=O)Nc3ccc(C(F)(F)F)cc3)cccc2C1=O | n | x | n | 104 | 97 | 105 | n | 97
O=C(C[C@H]1CC[C@H]2[C@@H](COC[C@@H](O)CN2S(=O)(=O)c2cccc(Cl)c2)O1)Nc1ccccc1 | n | x | n | n | x | x | x | x
C[C@H](CO)N1C[C@H](C)[C@H](CN(C)Cc2ccncc2)Oc2ccc(NC(=O)Nc3ccc4c(c3)OCO4)cc2C1=O | n | n | n | 117 | n | n | n | 34
COc1cccc(-c2ccc3c(c2)[C@H]2[C@H](CCN2C(=O)c2ccc4c(c2)OCO4)[C@H](CO)N3C)c1 | n | x | n | n | x | x | x | x
C[C@@H]1CN([C@H](C)CO)C(=O)c2cccc(NC(=O)Nc3ccc(C(F)(F)F)cc3)c2O[C@H]1CN(C)S(=O)(=O)c1ccc(F)cc1 | n | n | n | u | 108 | n | n | 39
C[C@H](CO)N1C[C@H](C)[C@@H](CN(C)Cc2ccc3c(c2)OCO3)Oc2ccc(N(C)C)cc2CC1=O | n | n | n | 133 | 105 | n | n | 31
C[C@@H]1CN([C@@H](C)CO)C(=O)c2cc(NC(=O)Nc3ccccc3)ccc2O[C@@H]1CN(C)CC1CCCCC1 | n | n | n | x | x | x | x | x
COc1ccc(CN(C)C[C@@H]2OCCCC[C@H](C)Oc3ccc(NC(=O)Nc4ccc(F)cc4)cc3C(=O)N([C@@H](C)CO)C[C@@H]2C)cc1 | n | x | u | n | x | x | x | x
C[C@H](CO)N1C[C@H](C)[C@H](CN(C)S(=O)(=O)c2ccc(Cl)cc2)Oc2c(NC(=O)CCCCCC(=O)Nc3ccccc3N)cccc2C1=O | n | x | -81.0 | 106.2 | 113.7 | n | n | n
COc1ccc(CN(C)C[C@H]2Oc3ccc(NC(=O)Cn4cnnn4)cc3C(=O)N([C@H](C)CO)C[C@H]2C)cc1 | n | n | n | n | x | x | x | x
C[C@H](CO)N1C[C@H](C)[C@@H](CN(C)Cc2ccc3c(c2)OCO3)Oc2ccc(NC(=O)C3CCCCC3)cc2CC1=O | n | n | n | 100 | 103 | n | n | 28
SMILES | KDM4C inh | IDH1 mut inh | Pf Dd2 inh | T cruzi growth-1 | T cruzi growth-2 | T cruzi growth-3 | 3T3 cytotox | NIH3T3 tox 2
C[C@@H]1CCCCO[C@@H](CN(C)C(=O)Nc2ccc(C(F)(F)F)cc2)[C@@H](C)CN([C@H](C)CO)C(=O)c2cc(NS(=O)(=O)c3ccc(Cl)cc3)ccc2O1 | x | x | n | n | x | x | x | x
C[C@H]1CN([C@@H](C)CO)C(=O)Cc2cc(NC(=O)C3CCCCC3)ccc2O[C@@H]1CN(C)CC1CC1 | n | n | n | n | x | x | x | x
C[C@@H]1CCCCO[C@@H](CN(C)S(=O)(=O)c2ccc(F)cc2)[C@@H](C)CN([C@@H](C)CO)C(=O)c2cc(NC(=O)Nc3ccc(C(F)(F)F)cc3)ccc2O1 | n | x | n | n | x | x | x | x
C[C@@H]1CN([C@@H](C)CO)C(=O)c2cc(NS(=O)(=O)c3cccs3)ccc2O[C@@H](C)CCCCO[C@H]1CN(C)C(=O)Nc1cccc2ccccc12 | n | x | n | n | x | x | x | x
O=C(NCC1CC1)[C@@H]1[C@@H](CO)[C@@H]2Cn3c(ccc(-c4cccnc4)c3=O)[C@@H]2N1C(=O)NC1CCCC1 | n | x | n | u | n | n | n | n
CC(C)NC(=O)Nc1ccc2c(c1)CC(=O)N([C@@H](C)CO)C[C@@H](C)[C@H](CN(C)Cc1ccc(Oc3ccccc3)cc1)O2 | n | n | u | 101 | 107 | n | n | 104
C[C@@H]1CN([C@H](C)CO)C(=O)c2cc(NS(C)(=O)=O)ccc2O[C@@H](C)CCCCO[C@@H]1CN(C)Cc1ccc2c(c1)OCO2 | n | n | n | n | x | x | x | x
C[C@@H]1CCCCO[C@@H](CN(C)S(=O)(=O)c2cccs2)[C@@H](C)CN([C@@H](C)CO)C(=O)c2cc(NC(=O)Nc3ccccc3)ccc2O1 | n | x | x | n | x | x | x | x
